Consider five molecules from ChEMBL document CHEMBL1152659, “Removal of the 20-methyl group from 2-methylene-19-nor-(20S)-1alpha,25-dihydroxyvitamin D(3) (2MD) selectively eliminates bone calcium mobilization activity” (Bioorg Med Chem, 2009).

The subject of assay [1] is Rattus norvegicus. Kind of assay: Effect on bone calcium mobilization in weanling Sprague-Dawley rat assessed as serum calcium level at 260 pmol/day, ip administered for 4 consecutive days measured 24 hrs after last dose. The format is functional. In outline:
(§1)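 Male weanling rats fed 0.47% Ca + AEK oil for 1 wk, then 0.02% Ca for 3 wk, then 0.47% Ca for 1 wk, then 0.02% Ca for 2 wk. Dosing during the final low-Ca week: four i.p. doses about 24 h apart. Serum Ca measured on blood from severed neck 24 h after the last dose; statistics applied.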

For assay [2], the system named is Rattus norvegicus. Put plainly: Effect on bone calcium mobilization in weanling Sprague-Dawley rat assessed as serum calcium level at 2340 pmol/day, ip administered for 4 consecutive days measured 24 hrs after last dose. Format: functional. In outline:
as §1

Assay [3] deals with Rattus norvegicus. Kind of assay: Effect on bone calcium mobilization in weanling Sprague-Dawley rat assessed as serum calcium level at 780 pmol/day, ip administered for 4 consecutive days measured 24 hrs after last dose. The format is functional. In outline: as §1
The subject of assay [4] is Rattus norvegicus. Kind of assay: Effect on bone calcium mobilization in weanling Sprague-Dawley rat assessed as serum calcium level at 87 pmol/day, ip administered for 4 consecutive days measured 24 hrs after last dose. The format is functional. The procedure, abridged: as §1
Assay [5] has as its system Rattus norvegicus. Kind of assay: Effect on bone calcium mobilization in weanling Sprague-Dawley rat assessed as serum calcium level at 7020 pmol/day, ip administered for 4 consecutive days measured 24 hrs after last dose. The format is functional. In outline: as §1
Assay [6] concerns Rattus norvegicus. Put plainly: Effect on intestinal calcium transport in weanling Sprague-Dawley rat assessed as ratio of serosal to mucosal calcium level at 87 pmol/day, ip administered for 4 consecutive days measured 24 hrs after last dose by everted gut sac method. Format: functional. In outline: (§2)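 Same rats and regimen: low/normal Ca diet cycling, then four i.p. doses about 24 h apart during the final 0.02% Ca week. First 10 cm of intestine taken 24 h after the last dose; Ca transport measured by everted gut sac.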

Assay [7] concerns HL-60. Put plainly: Induction of differentiation of human HL60 promyelocytes into monocytes after 4 days by NBT reduction assay. The format is functional, cell-based. To be noted: HL-60, 96 h.
The target in assay [8] is T1, Vitamin D3 receptor (Rattus norvegicus, UniProt P13053).
T1 sequence (P13053 whole entry): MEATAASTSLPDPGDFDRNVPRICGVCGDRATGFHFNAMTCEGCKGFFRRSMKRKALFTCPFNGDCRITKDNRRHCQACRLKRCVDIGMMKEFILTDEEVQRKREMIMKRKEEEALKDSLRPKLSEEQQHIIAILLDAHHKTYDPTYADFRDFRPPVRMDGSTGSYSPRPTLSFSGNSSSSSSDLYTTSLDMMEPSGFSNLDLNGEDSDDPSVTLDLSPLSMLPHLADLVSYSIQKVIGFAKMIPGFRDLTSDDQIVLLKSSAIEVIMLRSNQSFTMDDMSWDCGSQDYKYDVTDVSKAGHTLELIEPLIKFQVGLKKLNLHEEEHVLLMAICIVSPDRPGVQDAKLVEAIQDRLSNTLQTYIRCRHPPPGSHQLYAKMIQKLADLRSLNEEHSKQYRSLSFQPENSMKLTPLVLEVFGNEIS
Put plainly: Activity at VDR in rat osteosarcoma cells assessed as induction of 24-hydroxylase reporter gene transcription by luciferase reporter gene assay. The format is cell-based. In outline:
(§3)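 Rat osteosarcoma cells stably transfected with a 24-hydroxylase gene reporter plasmid; luciferase read-out. EC50 from dose–response curves = concentration raising luciferase activity by 50%. Ratio = average of analog EC50 over 1α,25-(OH)2D3 EC50. Duplicates on at least two separate occasions.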
On the technique in general: A reporter such as luciferase makes a cellular process visible.

The test system of assay [9] is Rattus norvegicus. Kind of assay: Effect on intestinal calcium transport in weanling Sprague-Dawley rat assessed as ratio of serosal to mucosal calcium level at 260 pmol/day, ip administered for 4 consecutive days measured 24 hrs after last dose by everted gut sac method. The format is functional. The procedure, abridged: as §2
Assay [10] deals with T1, Vitamin D3 receptor. Put plainly: Displacement of radiolabeled 1-alpha,25-(OH)2D3 from rat recombinant full length VDR.
For assay [11], the system named is HL-60. Put plainly: Ratio of compound ED50 to [3H]1-alpha,25-(OH)2D3 ED50 for induction of differentiation of human HL60 promyelocytes into monocytes after 4 days by NBT reduction assay. The format is functional.
The target of assay [12] is T2, Vitamin D3 receptor (Rattus norvegicus) (UniProt P13053).
T2 sequence (whole entry): T1 sequence (P13053 whole entry)
Put plainly: Ratio of compound EC50 to [3H]1-alpha,25-(OH)2D3 EC50 for VDR in rat osteosarcoma cells by 24-hydroxylase gene transcriptional activation assay. Format: cell-based. The procedure, abridged:
as §3

Assay [13] has as its system Rattus norvegicus. Kind of assay: Effect on intestinal calcium transport in weanling Sprague-Dawley rat assessed as ratio of serosal to mucosal calcium level at 2340 pmol/day, ip administered for 4 consecutive days measured 24 hrs after last dose by everted gut sac method. The format is functional. The procedure, abridged:
as §2

Assay [14] deals with T2, Vitamin D3 receptor (Rattus norvegicus). Kind of assay: Ratio of compound Ki to [3H]1-alpha,25-(OH)2D3 Ki for rat recombinant full length VDR.
The subject of assay [15] is Rattus norvegicus. Put plainly: Effect on intestinal calcium transport in weanling Sprague-Dawley rat assessed as ratio of serosal to mucosal calcium level at 7020 pmol/day, ip administered for 4 consecutive days measured 24 hrs after last dose by everted gut sac method. The format is functional. The procedure, abridged:
as §2

The test system of assay [16] is Rattus norvegicus. Put plainly: Effect on intestinal calcium transport in weanling Sprague-Dawley rat assessed as ratio of serosal to mucosal calcium level at 780 pmol/day, ip administered for 4 consecutive days measured 24 hrs after last dose by everted gut sac method. The format is functional. In outline: as §2

Take `C=C1/C(=C\C=C2/CCC[C@]3(C)[C@@H]([C@H](C)CCCC(C)(C)O)CC[C@@H]23)C[C@@H](O)C[C@@H]1O` [CALCITRIOL]: the Activity came out at 5 mg/dL in assay [1], 6.9 mg/dL in assay [2], 5.3 mg/dL in assay [3] and 4.6 mg/dL in assay [4].
For orientation: EC50 means the concentration needed to bring the measured effect to its halfway point. A word on the Ki: it is a dissociation constant, usually derived from enzyme kinetics or from competition with a known ligand. Turning to `C=C1[C@H](O)CC(=C/C=C2\CCC[C@@H]3[C@@H](CCCCC(C)(C)O)CC[C@@H]23)C[C@H]1O`, the Activity in assay [1] was found to be 4.3 mg/dL; in assay [5], 6.5 mg/dL; in assay [2], 6.1 mg/dL; in assay [4], 4 mg/dL. The Ratio in assay [6] was found to be 7.2; in assay [9], 2.3; in assay [13], 7.5; in assay [15] it was 11.4. Further, the figures for the EC50 in assay [7] and in [8] were 0.3 nM and 0.06 nM, respectively. For the same molecule, the Ki in assay [10] came to 0.1 nM. Moreover, the “Ratio ED50” value in [11] is reported as 0.15. The Ratio EC50 in [12] came out at 0.2. Moreover, the Ratio Ki in assay [14] worked out at 1.
On to `C=C1[C@H](O)CC(=C/C=C2\CCC[C@@H]3[C@@H]([C@@H](C)CCCC(C)(C)O)CC[C@@H]23)C[C@H]1O`, for which the Activity in assay [1] was 5.7; in [5], 8.7 mg/dL; in assay [2] it was 7.8 mg/dL; in [3] it was 6.6 mg/dL. The values for the EC50 in assay [7] and in [8] were 0.4 nM and 0.02 nM, respectively. In addition, the Ratio is 8.4 in assay [9], 10 in assay [16], 8.5 in assay [13] and 14.5 in assay [15]. In addition, the Ki in [10] stood at 0.02 nM. In [11], the “Ratio ED50” value amounted to 0.2. The Ratio EC50 in assay [12] was 0.07. The Ratio Ki in [14] is 0.2.
Take `C=C1[C@H](O)CC(=C/C=C2\CCC[C@]3(C)[C@@H]([C@@H](C)CCCC(C)(C)O)CC[C@@H]23)C[C@H]1O` [DP001]: the values for the Activity in assay [1], in assay [3] and in assay [4] were 9.3 mg/dL, 11.1 mg/dL and 8.4 mg/dL, respectively. Also, the figures for the Ratio in assay [6], in assay [9] and in [16] were 12.3, 11.4 and 10.9, respectively.
For `C=C1[C@H](O)CC(=C/C=C2\CCC[C@]3(C)[C@@H](CCCCC(C)(C)O)CC[C@@H]23)C[C@H]1O`, the Activity amounted to 4.6 mg/dL in [1]; 5.1 mg/dL in [5]; 5.3 mg/dL in assay [2]; 4.9 mg/dL in [3]; 4.3 mg/dL in assay [4]. The Ratio stood at 5.6 in assay [6]; 7.4 in assay [9]; 10.2 in assay [16]; 8.8 in assay [13]; 7.8 in assay [15]. The EC50 in [7] and in assay [8] was 0.2 nM each time. For the same molecule, in [10], the Ki came out at 0.2 nM. Further, the “Ratio ED50” value in assay [11] was 0.35. Further, the Ratio EC50 in assay [12] turned out to be 0.67. In addition, the Ratio Ki in assay [14] is 2.
